{"data": "Measurements collected from several papers", "read-out": "cell growth or viability", "note": "Each line is one published result; the experiments were not run side by side."}
{"SMILES": "COc1cc(C)cc2oc(-c3ccccc3)cc(=O)c12", "cell line": "HS27", "test": "MTT", "conditions": "24 h", "quantity": "CC50", "value": "> 200 µM"}
{"SMILES": "C[C@]1(CO)[C@H]2CC[C@@H]3CN(Cc4ccco4)[C@@H](C4=CCOC4=O)C[C@H]3[C@]2(C)CC[C@H]1O", "cell line": "MRC5", "test": "ATP luminescence", "conditions": "25 µM, 72 h", "quantity": "cell death", "value": "-0.1%"}
{"SMILES": "COc1cc(C)cc2oc(-c3ccc(N(C)C)cc3)cc(=O)c12", "cell line": "HS27", "test": "MTT", "conditions": "24 h", "quantity": "CC50", "value": "141 µM"}
{"SMILES": "COc1cc2ccc(=O)oc2cc1OC", "cell line": "MRC5", "test": "MTT", "conditions": "24 h", "quantity": "IC50", "value": "> 100 µM"}
{"SMILES": "COc1ccc(S(=O)(=O)ON=C2C=C(C)C(=O)C(C)=C2)cc1", "cell line": "MDA-MB-231", "quantity": "CC50", "value": "1.03 µM"}
{"SMILES": "COc1cc(OC)c2c(=O)cc(-c3ccc(C(F)(F)F)cc3)oc2c1", "cell line": "HS27", "test": "MTT", "conditions": "24 h", "quantity": "CC50", "value": "> 200 µM"}
{"SMILES": "CC(C)(C)CC(C)(C)Nc1c(-c2cccc(C#N)c2)nc2ncccn12", "cell line": "MDA-MB-231", "test": "MTT", "conditions": "25 µM, 48 h", "quantity": "viability", "value": "75.8%"}
{"SMILES": "COc1cc(C)cc2oc(-c3ccc(Br)cc3)cc(=O)c12", "cell line": "HS27", "test": "MTT", "conditions": "24 h", "quantity": "CC50", "value": "> 200 µM"}
{"SMILES": "C[C@]1(CO)[C@H]2CC[C@@H]3CN(Cc4cccs4)[C@@H](C4=CCOC4=O)C[C@H]3[C@]2(C)CC[C@H]1O", "cell line": "MRC5", "test": "ATP luminescence", "conditions": "25 µM, 72 h", "quantity": "cell death", "value": "-7.4%"}
{"SMILES": "COc1ccc(-c2nc3ncccn3c2NC(C)(C)CC(C)(C)C)cc1O", "cell line": "MDA-MB-231", "test": "MTT", "conditions": "25 µM, 48 h", "quantity": "viability", "value": "67.3%"}
{"SMILES": "CC1(C)OC[C@@]2(C)[C@H]3CC[C@@H]4CN(Cc5ccccc5C5CC5)[C@@H](C5=CCOC5=O)C[C@H]4[C@]3(C)CC[C@H]2O1", "cell line": "MRC5", "test": "ATP luminescence", "conditions": "25 µM, 72 h", "quantity": "cell death", "value": "16.7%"}
{"SMILES": "COc1ccc(COc2ccc(NC(=O)NC[C@H]3O[C@H](n4cc(C)c(=O)[nH]c4=O)C[C@@H]3O)cc2)cc1", "cell line": "MRC5", "quantity": "CC50", "value": "> 50 µM"}
